Source: ChEMBL document CHEMBL1156792, “Application of the dipeptidyl peptidase IV (DPPIV/CD26) based prodrug approach to different amine-containing drugs” (J Med Chem, 2010)

Key:
[1] = substrate: CC(C)[C@H](N)C(=O)N1CCC[C@H]1C(=O)Nc1ccc2ncccc2c1; test: (§1) Activity of human recombinant CD26 assessed as hydrolysis
Summary of the method: (§2)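 Human recombinant CD26 (Sf9-expressed) was incubated with prodrug at several levels (2–50 μM, or 50–1000 μM for the AspPro conjugate). Hydrolysis was quantified by RP-8 HPLC at 15, 30 and 45 min. Km and Vmax were calculated at each time point and averaged over the three, with at least two to three independent experiments.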

[2] = substrate: CC(C)[C@H](N)C(=O)N1CCC[C@H]1C(=O)N[C@H](C(=O)N1CCC[C@H]1C(=O)Nc1ncnc2c1ncn2[C@@H]1O[C@H](CO)[C@@H](O)[C@@H]1O)C(C)C; test: as §1; summary of the method: as §2
[3] = substrate: COc1cccc2c1C(=O)c1c(O)c3c(c(O)c1C2=O)C[C@@](O)(C(=O)CO)C[C@@H]3O[C@H]1C[C@H](NC(=O)[C@@H]2CCCN2C(=O)[C@@H](N)C(C)C)[C@H](O)[C@H](C)O1; test: as §1; summary of the method: as §2
[4] = substrate: N[C@@H](CC(=O)O)C(=O)N1CCC[C@H]1C(=O)Nc1ccc2ncccc2c1; test: as §1; summary of the method: as §2

B1: Dipeptidyl peptidase 4 (Homo sapiens), P27487 (protein)
chain: MKTPWKVLLGLLGAAALVTIITVPVVLLNKGTDDATADSRKTYTLTDYLKNTYRLKLYSLRWISDHEYLYKQENNILVFNAEYGNSSVFLENSTFDEFGHSINDYSISPDGQFILLEYNYVKQWRHSYTASYDIYDLNKRQLITEERIPNNTQWVTWSPVGHKLAYVWNNDIYVKIEPNLPSYRITWTGKEDIIYNGITDWVYEEEVFSAYSALWWSPNGTFLAYAQFNDTEVPLIEYSFYSDESLQYPKTVRVPYPKAGAVNPTVKFFVVNTDSLSSVTNATSIQITAPASMLIGDHYLCDVTWATQERISLQWLRRIQNYSVMDICDYDESSGRWNCLVARQHIEMSTTGWVGRFRPSEPHFTLDGNSFYKIISNEEGYRHICYFQIDKKDCTFITKGTWEVIGIEALTSDYLYYISNEYKGMPGGRNLYKIQLSDYTKVTCLSCELNPERCQYYSVSFSKEAKYYQLRCSGPGLPLYTLHSSVNDKGLRVLEDNSALDKMLQNVQMPSKKLDFIILNETKFWYQMILPPHFDKSKKYPLLLDVYAGPCSQKADTVFRLNWATYLASTENIIVASFDGRGSGYQGDKIMHAINRRLGTFEVEDQIEAARQFSKMGFVDNKRIAIWGWSYGGYVTSMVLGSGSGVFKCGIAVAPVSRWEYYDSVYTERYMGLPTPEDNLDHYRNSTVMSRAENFKQVEYLLIHGTADDNVHFQQSAQISKALVDVGVDFQAMWYTDEDHGIASSTAHQHIYTHMSHFIKQCFSLP
- Km [1]: 25 µM
- Vmax (nmol/hr/microg) [1]: 32
- Km [2]: 56 µM
- Vmax (nmol/hr/microg) [2]: 10
- Km [3]: 15 µM
- Vmax (nmol/hr/microg) [3]: 30
- Km [4]: 524 µM
- Vmax (nmol/hr/microg) [4]: 70
